The values below come from ChEMBL document CHEMBL1139419, “Quantitative structure-activity relationship studies on nitrofuranyl anti-tubercular agents” (2008).

Converted amounts (≈) assume the structure as drawn.

The experiment deals with Mycobacterium tuberculosis. Description: Antitubercular activity against Mycobacterium tuberculosis H37Rv assessed as drug level causing 90% growth inhibition after 7 days by microbroth dilution method. The format is functional. To be noted: for MIC: Mycobacterium tuberculosis, H37Rv, 168 h. The procedure, abridged:
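Two-fold serial dilutions in 7H9 broth with 10% albumin-dextrose complex and 0.05% (v/v) Tween80, in round-bottom microtiter plates, with final concentrations starting at 200 μg/mL. Equal volume of H37Rv broth inoculum added. Incubated aerobically at 37°C for 7 days and read visually. MIC taken as the lowest concentration inhibiting 90% of growth relative to the no-drug control.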
A general note: Broth dilution looks for growth in wells or tubes with falling amounts of substance.

In general, MIC refers to the least concentration at which growth counts as inhibited. On to `NC1CCN(c2ccc(CNC(=O)c3ccc([N+](=O)[O-])o3)cc2)C1` (configuration not stated), for which the “-logMIC” value was found to be 2.6172 and the MIC was found to be 0.8 µg/mL (≈ 2.42 µM).
Consider `CCOC(=O)N1CCN(c2ccc(CNC(=O)c3ccc([N+](=O)[O-])o3)cc2)CC1`, for which the “-logMIC” value amounted to 4.8123 and the MIC amounted to 0.0062 µg/mL (≈ 0.0154 µM).
In the same order, the values of `CN1CCN(c2ccc3c(c2)CCN(C(=O)c2ccc([N+](=O)[O-])o2)C3)CC1` are 3.8697 and 0.05 µg/mL (≈ 0.135 µM).
Taken in the same sequence, the figures for `O=C(c1ccc([N+](=O)[O-])o1)N1CCC(Oc2ccc(OC(F)(F)F)cc2)CC1` were 5.6993 and 0.0008 µg/mL (≈ 0.002 µM).
In the same order, the values of `CC(C)(C)OC(=O)N1CCN(c2ccc(CNC(=O)c3ccc([N+](=O)[O-])o3)cn2)CC1` are 5.7318 and 0.0008 µg/mL (≈ 0.00185 µM).
In the case of `O=C(NCc1ccc(C(F)(F)F)cc1)c1ccc([N+](=O)[O-])o1`, the “-logMIC” value stood at 3.7983 and the MIC was 0.05 µg/mL (≈ 0.159 µM).
Consider `COC(=O)NC(=O)c1ccc([N+](=O)[O-])o1`, for which the “-logMIC” value stood at 2.7286 and the MIC came out at 0.4 µg/mL (≈ 1.87 µM).
For `O=C(NCc1ccco1)c1ccc([N+](=O)[O-])o1`, the “-logMIC” value was found to be 1.5774 and the MIC worked out at 6.25 µg/mL (≈ 26.5 µM).
Taken in the same sequence, the figures for `O=C(NCc1ccc(N2CCCN(Cc3ccccc3)CC2)cc1)c1ccc([N+](=O)[O-])o1` were 3.0309 and 0.4 µg/mL (≈ 0.921 µM).
In the same order, the values of `O=C(NCc1ccc(N2CCN(Cc3ccccc3)CC2)cc1)c1ccc([N+](=O)[O-])o1` are 2.4296 and 1.56 µg/mL (≈ 3.71 µM).
Taken in the same sequence, the figures for `O=C(NCc1ccc(N2CCS(=O)(=O)CC2)cc1)c1ccc([N+](=O)[O-])o1` were 0.8801 and 50 µg/mL (≈ 132 µM).
